Assay results published in ChEMBL document CHEMBL1811844, “Design, synthesis, and biological evaluation of triazolo-pyrimidine derivatives as novel inhibitors of hepatitis B virus surface antigen (HBsAg) secretion” (J Med Chem, 2011).

Legend:
Type in all cases: ADME, organism-based
Conditions in all cases: in vivo
Rattus norvegicus [1] = test: Volume of distribution at steady state in fasted Sprague-Dawley rat at 5 mg/kg, iv by LC/MS/MS analysis; set-up: dose 5 mg/kg, route intravenous
Procedure, shortened: (§1)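 Male Sprague-Dawley rats, 3 per treatment, carried jugular cannulae and were fasted 12 h with water. Compound was formulated at 2 mg/mL in 1:1 NMP:Solutol HS15 diluted with saline. Dosing was 5 mg/kg iv or 25 mg/kg oral gavage. Blood was drawn predose and at 5, 15, 30 min, 1, 3 and 6 h. Plasma was quantified by LC-MS/MS against an 8-point standard curve.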

Rattus norvegicus [2] = test: Cmax in fasted Sprague-Dawley rat plasma at 25 mg/kg, po after 6 hrs by LC/MS/MS analysis; set-up: dose 25 mg/kg, route oral
Procedure, shortened: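 Male rats, 3 per treatment, fitted with jugular vein cannulae two days before dosing and fasted 12 h (water allowed). Compound given by gavage at 25 mg/kg, formulated at 2 mg/mL in 1:1 NMP:Solutol HS15 diluted with saline. Blood taken predose and at 5, 15, 30 min, 1, 3 and 6 h. Plasma quantified by LC/MS against an 8-point standard curve; Cmax calculated by standard methods.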

Rattus norvegicus [3] = test: Half life in fasted Sprague-Dawley rat plasma at 5 mg/kg, iv by LC/MS/MS analysis; set-up: dose 5 mg/kg, route intravenous; procedure, shortened: as §1
Rattus norvegicus [4] = test: Oral bioavailability in fasted Sprague-Dawley rat at 25 mg/kg after 6 hrs by LC/MS/MS analysis; procedure, shortened: as §1
Rattus norvegicus [5] = test: Total body clearance in fasted Sprague-Dawley rat at 5 mg/kg, iv by LC/MS/MS analysis; set-up: dose 5 mg/kg, route intravenous; procedure, shortened: as §1

Fc1cccc(F)c1C1C=C(c2ccc(Cl)cc2)Nc2ncnn21 (stereo not given)
Vdss (Rattus norvegicus [1]): 2.6 L/kg
Cmax (Rattus norvegicus [2]): 1937 ng/mL
t1/2 (Rattus norvegicus [3]): 2.4 h
F (Rattus norvegicus [4]): 42%
CL (Rattus norvegicus [5]): 17 mL/min/kg
